Source: PubChem (several laboratories)
HIV Rev-RRE inh – disrupts HIV-1 Rev binding to RRE RNA. 0.79% of 97,000 active. AID 704. P05866. Rev peptide-RRE RNA binding, FRET. inhibition, % at 8 µM;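 active = inhibition above the screen-wide mean plus 3 SD, cut at about 35% in these data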;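 also: 0% = median DMSO wells and 100% = median Neomycin B control wells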
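Test system – labelled RRE RNA duplex and labelled Rev peptide · Reagent – labelled Rev peptide · Doses – one concentration, 8 µM nominal · Incubation – 5 + 15 min at 25 °C · Signal – FRET fluorescence readout · Read-out basis – % inhibition of FRET ratio versus controls · Control set – DMSO wells as 0% and neomycin B wells as 100% inhibition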
PTK2B oligo ant – blocks oligomerization of human Pyk2 in cells; Q293 cells, Pyk2 FERM NanoBiT luminescence; hits give low values; AID 1347419; z-score (the deposit names both 25 µM and 10 µM); 0.83% of 99,000 active; Q14289;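 active = Z-score of -3 or lower, scaled per plate to the spread of control and sample wells; inactive = z-score above -3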;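 also: negative z-score means lost luminescence so less FERM oligomerization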
Target sequence (Q14289 whole entry, looked up): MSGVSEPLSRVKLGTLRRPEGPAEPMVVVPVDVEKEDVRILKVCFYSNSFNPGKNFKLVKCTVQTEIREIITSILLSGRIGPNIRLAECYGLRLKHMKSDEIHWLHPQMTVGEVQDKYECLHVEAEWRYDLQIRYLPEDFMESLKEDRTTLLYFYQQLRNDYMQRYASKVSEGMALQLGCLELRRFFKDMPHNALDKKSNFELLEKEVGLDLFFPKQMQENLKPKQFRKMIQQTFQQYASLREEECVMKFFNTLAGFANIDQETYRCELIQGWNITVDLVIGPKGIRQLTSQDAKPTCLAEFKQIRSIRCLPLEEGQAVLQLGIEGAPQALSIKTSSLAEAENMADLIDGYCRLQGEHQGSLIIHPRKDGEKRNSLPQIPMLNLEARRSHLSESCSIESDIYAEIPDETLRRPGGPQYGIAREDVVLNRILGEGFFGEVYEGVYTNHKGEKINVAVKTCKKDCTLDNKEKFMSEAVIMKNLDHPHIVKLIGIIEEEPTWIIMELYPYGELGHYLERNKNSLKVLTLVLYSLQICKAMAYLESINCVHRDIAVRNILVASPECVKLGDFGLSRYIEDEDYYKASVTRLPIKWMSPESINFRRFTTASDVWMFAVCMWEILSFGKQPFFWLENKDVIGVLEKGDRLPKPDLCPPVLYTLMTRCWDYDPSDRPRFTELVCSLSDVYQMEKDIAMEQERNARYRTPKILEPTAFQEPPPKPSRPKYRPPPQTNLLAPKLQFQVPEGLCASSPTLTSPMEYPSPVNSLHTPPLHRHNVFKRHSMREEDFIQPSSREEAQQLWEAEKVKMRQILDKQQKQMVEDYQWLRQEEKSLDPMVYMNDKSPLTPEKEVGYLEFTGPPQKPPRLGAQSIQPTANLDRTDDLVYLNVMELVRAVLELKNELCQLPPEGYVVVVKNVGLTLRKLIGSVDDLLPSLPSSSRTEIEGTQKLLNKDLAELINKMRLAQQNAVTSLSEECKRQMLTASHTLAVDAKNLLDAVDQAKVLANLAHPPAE
hDAT+cocaine – modulates human dopamine transporter uptake under cocaine; LLC-PK1 hDAT cells, [14C]-dopamine uptake with cocaine IC80; actives deviate in either direction; Q01959; 1.3% of 110,000 active; B-score at 10 µM;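 active = Z score or B-score, a plate-position-corrected score, falls beyond the plate's 99.7% confidence bounds, in either direction; inactive = both scores lie inside the 99.7% bounds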;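 also: scored against the spread of the other compound wells on the same plate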
Measles CPE – protection of cells from measles virus; Measles virus-infected cells, CPE protection, absorbance; protection (pct of control), % at 4 µM; 1.5% of 140,000 active; in the data active = protection mostly above about 24%, no sharp cut-off; inactive = mostly below about 26%
Cav32 inh – blocks human Cav3.2 T-type calcium channel | B-score at 10 µM | Cav3.2-expressing cells, Fluo-4 calcium fluorescence FDSS; hits give low values | AID 449739 | O95180 | 4% of 100,000 active;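 active = single-dose well whose peak fluorescence ratio is a statistical outlier from its plate by either plate-standardised score or position-corrected B-score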
Phagocytosis inh – macrophage phagocytosis inhibition; 0.07% of 110,000 active; J774A.1 macrophage IgG-bead phagocytosis, imaging; inhibition, % at 5 µM;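 active = inhibition above the mean of the plate negative controls plus 5 SD, cut at about 13% in these data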;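 also: phagocytic index as fraction of beads internalized from green versus red external bead signal; plate controls were DMSO negative control for no effect and cytochalasin-D positive control for full effect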
An asterisk follows results filed as active; nt = no result given. In the library only some 5.9% were active in any assay of this set; here they are far more common.

SMILES	HIV Rev-RRE inh	PTK2B oligo ant	hDAT+cocaine	Measles CPE	Cav32 inh	Phagocytosis inh
NS(=O)(=O)c1ccc(NCc2cc(Cl)ccc2OCc2ccc(F)cc2)cc1	nt	nt	nt	5	nt	-4
CCOC(=O)CSc1nnc([C@H](Cc2ccccc2)NC(=O)OC(C)(C)C)o1	-1	-0.42	0.34	7	-0.56	0
N#CC1=C2SCC(O)(c3ccccc3)N2C(=O)CC1c1ccccc1F (stereo not given)	1	-3*	0.087	6	-3.7	2
COc1ccc(NC(=S)NC(NC(=O)c2cccc(C)c2)C(Cl)(Cl)Cl)c([N+](=O)[O-])c1 (stereo not given)	3	-0.44	-1.1	33	-6.7*	nt
CCOC(=O)c1c(NC(=O)CN2C(=O)c3ccccc3C2=O)sc(Cc2ccc3c(c2)OCO3)c1C	nt	nt	-0.36	8	-1	nt
CCOC(=O)C1=C(C)N=C2SCCC(=O)N2[C@@H]1/C=C/c1ccccc1	1	-1.2	0.035	16	-4.8*	nt
CCCCCc1c(C)nc(Nc2nc(C)c3cc(OC)ccc3n2)[nH]c1=O	0	0.17	1	10	-3.8*	-1
CCC(C(=O)NC(C)(C)C)N(C(=O)Cn1nnc(-c2cccs2)n1)c1cnc2ccccc2c1 (stereo not given)	4	-0.42	1.6	80*	-1.7	nt
C/C(=N\NC(=O)c1ccc(CSc2cccc3cccnc23)cc1)C1CCCCC1	nt	nt	nt	12	nt	2
CCN(CC)C(=O)Cn1cnc2c1c(=O)n(C)c(=O)n2C	11	1.3	0.68	44*	0.23	-1
Cc1cc(C)nc(SCc2ccc(C(=O)N/N=C/C3CCCCC3)cc2)n1	nt	nt	nt	12	nt	0
Cc1ccccc1Nc1nc(-c2sc(NC(=O)c3cccc(Cl)c3)nc2C)cs1	3	nt	1.7*	1	1.2	nt
CCn1c(SCC(=O)Nc2ccc(C(=O)OC)cc2)nc2cccnc21	7	0.09	-0.42	4	-0.27	nt
CCSC1=N/C(=C\c2ccc(-c3ccccc3[N+](=O)[O-])o2)C(=O)S1	54*	-0.17	-0.82	3	0.13	nt
CCCCCCc1cc2cc(C(=O)NC)c(=N)oc2cc1O	70*	-2.2	-0.75	11	-9.3*	-4
O=S(=O)(c1ccccc1)c1cnn2c(C(F)(F)F)cc(-c3ccc(F)cc3)nc12	-3	0.85	0.15	13	nt	nt
CC1=CC(=O)c2c(O)ccc(O)c2C1=O	nt	nt	0.12	nt	-5.5*	nt
COc1cccc(NC(=O)COC(=O)c2c3c(nc4ccccc24)CCC(C)C3)c1 (stereo not given)	9	-4.7*	-0.77	2	-2.6	nt
COC(=O)c1c(C)oc2ccc(N(C(=O)c3ccncc3)S(=O)(=O)c3ccc(C)cc3)cc12	3	-0.95	-1.2	7	-3	3
CCN(CC)S(=O)(=O)c1cnccc1N1CCN(c2cccc(Cl)c2)CC1	nt	nt	nt	4	nt	-6
CN(C(=O)COC(=O)c1cc(NS(=O)(=O)c2cc([N+](=O)[O-])ccc2Cl)ccc1O)C1CCCCC1	nt	nt	nt	5	nt	-4
CS(=O)(=O)N1CCC(C(=O)Nc2cccc(C(F)(F)F)c2)CC1	nt	0.64	0.98	19	0.42	-1
CCOC(=O)c1oc2ccccc2c1CN1CCN(C(=O)c2ccccc2)CC1	nt	nt	2.8*	15	-0.85	0
CC(C)NC(=S)N/N=C1\CCCCC1C1CCCCC1 (stereo not given)	-5	1.4	0.26	5	nt	-2
CCOc1ccc2nc(SCC(=O)N3CCN(C(=O)c4ccco4)CC3)sc2c1	8	0.61	-1.7*	23	nt	nt
SMILES	HIV Rev-RRE inh	PTK2B oligo ant	hDAT+cocaine	Measles CPE	Cav32 inh	Phagocytosis inh
Cn1c(=O)n(C/C=C/c2ccccc2)c(=O)c2c1nc1n2CCCN1Cc1ccccc1	2	-0.21	1	7	-2.6	4
CCC(C)/C=C/C1=CC2=C(Cl)C(=O)C3(C)OC(=O)C(C(=O)C(C)C(C)O)C3C2=CO1 (stereo not given)	nt	nt	-0.9	nt	-0.018	nt
Cc1nn(-c2ccccc2)c(Cl)c1C1C(C#N)=C(N)OC2=C1C(=O)CC(C)(C)C2 (stereo not given)	10	-2.9	1	6	-0.1	nt
CCN(CC)S(=O)(=O)c1cccc(C(=O)N2CC(O)CC2C(=O)O)c1 (stereo not given)	5	0.02	-0.55	28*	0.82	6
CCN(CC)C(=O)c1cc(C(C)(C)C)c(O)c(C(C)(C)C)c1	nt	nt	nt	32	nt	-4
O=S(=O)(NCCOCC(F)(F)F)c1ccc2oc3ccccc3c2c1	15	-0.87	-1	21	-4.3*	nt
